ChEMBL document CHEMBL1649289, “Paradoxical growth of Candida dubliniensis does not preclude in vivo response to echinocandin therapy” (2009)
Values after ≈ are worked out from the molar mass of the structure shown. Starred links: 1 amine or outer side, 2 acyl side, 3 side chain; linkers in the order of their positions; H or OH if unused. Positions of bridges follow the written chain, without caps; N, C: chain ends. Non-standard residues stand in square brackets, D forms with d. Residues, ends and D or L forms follow the SMILES beside them. *: point of attachment. hTyr(3S-OH,4S-OH,3'-OSO3H) = N[C@H](C(=O)O)[C@H](O)[C@@H](O)c1ccc(O)c(OS(=O)(=O)O)c1; pTerphenylCO(4''-OnC5H11) = CCCCCOc1ccc(-c2ccc(-c3ccc(C(=O)*)cc3)cc2)cc1; Orn(4R-OH,5R-OH) = O=C([C@H](C[C@@H](O)[C@@H](O)N[*:3])N[*:1])[*:2]; hTyr(3S-OH,4S-OH) = N[C@H](C(=O)O)[C@H](O)[C@@H](O)c1ccc(O)cc1; Pro(3S-OH,4S-Me) = C[C@H]1CN[C@H](C(=O)O)[C@H]1O; X1 = CCCCCOc1ccc(-c2cc(-c3ccc(C(=O)*)cc3)no2)cc1; Gln(3R-OH) = NC(=O)C[C@@H](O)[C@H](N)C(=O)O; Hyp = O=C(O)[C@@H]1C[C@@H](O)CN1

What was measured:
Assay type in all cases: functional
Candida dubliniensis [1] = assay: Antifungal activity against Candida dubliniensis FMR 10034 infected in OF1 mouse assessed as fungal count in kidney at 1 mg/kg/day, iv […]
In short: (§1)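 Immunocompetent male OF1 mice, 10 per group, were challenged i.v. with 1.5 × 10^7 CFU. Drug was given i.v. once daily at 1 or 10 mg/kg for 3 days, starting 24 h post-challenge; controls were untreated. Mice were killed 1 day after the last dose. Kidneys and spleen were homogenized in saline, serial 10-fold dilutions were plated on Sabouraud agar at 35°C for 3 days, and mean log10 CFU was reported.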

Candida dubliniensis [2] = assay: Antifungal activity against Candida dubliniensis 10032 by hemocytometry
In short: (§2)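 Minimal fungicidal concentration from the broth dilution test, defined as the lowest drug level giving ≥99.9% reduction in CFU/ml. Inocula were adjusted by hemocytometer.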

Candida dubliniensis [3] = assay: Antifungal activity against Candida dubliniensis 10032 after 24 hrs; conditions: Candida dubliniensis, 10032, 24 h
In short: (§3)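 CLSI M27-A3 broth microdilution. Yeast inoculum was adjusted with a hemocytometer. MIC was read at 24 h or 48 h as the lowest concentration giving 50% growth inhibition.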

Candida dubliniensis [4] = assay: Antifungal activity against Candida dubliniensis 10034 after 48 hrs; conditions: Candida dubliniensis, 10034, 48 h; in short: as §3
Candida dubliniensis [5] = assay: Antifungal activity against Candida dubliniensis 9453 after 48 hrs; conditions: Candida dubliniensis, 9453, 48 h; in short: as §3
Candida dubliniensis [6] = assay: Antifungal activity against Candida dubliniensis FMR 10034 infected in OF1 mouse assessed as fungal count in spleen at 10 mg/kg/day, iv […]; in short: as §1
Candida dubliniensis [7] = assay: Antifungal activity against Candida dubliniensis 10034 after 24 hrs; conditions: Candida dubliniensis, 10034, 24 h; in short: as §3
Candida dubliniensis [8] = assay: Antifungal activity against Candida dubliniensis 10032 after 48 hrs; conditions: Candida dubliniensis, 10032, 48 h; in short: as §3
Candida dubliniensis [9] = assay: Antifungal activity against Candida dubliniensis 9456 after 48 hrs; conditions: Candida dubliniensis, 9456, 48 h; in short: as §3
Candida dubliniensis [10] = assay: Antifungal activity against Candida dubliniensis 10033 by hemocytometry; in short: as §2
Candida dubliniensis [11] = assay: Antifungal activity against Candida dubliniensis 10034 by hemocytometry; in short: as §2
Candida dubliniensis [12] = assay: Antifungal activity against Candida dubliniensis 10035 after 48 hrs; conditions: Candida dubliniensis, 10035, 48 h; in short: as §3
Candida dubliniensis [13] = assay: Antifungal activity against Candida dubliniensis FMR 10032 infected in OF1 mouse assessed as fungal count in spleen at 10 mg/kg/day, iv […]; in short: as §1
Candida dubliniensis [14] = assay: Antifungal activity against Candida dubliniensis FMR 10034 infected in OF1 mouse assessed as fungal count in spleen at 1 mg/kg/day, iv […]; in short: as §1
Candida dubliniensis [15] = assay: Antifungal activity against Candida dubliniensis FMR 10032 infected in immunosuppressed OF1 mouse assessed as fungal count in spleen at 1 mg/kg/day, iv […]
In short: (§4)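 Male OF1 mice, 10 per group, were immunosuppressed on infection day with cyclophosphamide 200 mg/kg i.p. plus 5-fluorouracil 150 mg/kg i.v., then challenged i.v. with 1.5 × 10^5 CFU. Drug was given at 1 mg/kg i.v. once daily for 5 days, starting 24 h after challenge. One day after treatment ended, kidney and spleen homogenates were plated in 10-fold dilutions on Sabouraud agar (35°C, 3 days) and mean log10 CFU was reported.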

Candida dubliniensis [16] = assay: Antifungal activity against Candida dubliniensis FMR 10032 infected in OF1 mouse assessed as fungal count in kidney at 10 mg/kg/day, iv […]; in short: as §1
Candida dubliniensis [17] = assay: Antifungal activity against Candida dubliniensis FMR 10034 infected in OF1 mouse assessed as fungal count in kidney at 10 mg/kg/day, iv […]; in short: as §1
Candida dubliniensis [18] = assay: Antifungal activity against Candida dubliniensis 10034 assessed as compound concentration at which paradoxical growth of observed after 48 hrs
In short: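 In the same broth dilution (CLSI M27-A3) tests, read at 24 or 48 h, this is the range of drug concentrations over which paradoxical growth appeared. It was not set when growth occurred across the whole tested range (trailing).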

Candida dubliniensis [19] = assay: Antifungal activity against Candida dubliniensis FMR 10034 infected in immunosuppressed OF1 mouse assessed as fungal count in kidney at 1 mg/kg/day, iv […]; in short: as §4
Candida dubliniensis [20] = assay: Antifungal activity against Candida dubliniensis 10033 after 24 hrs; conditions: Candida dubliniensis, 10033, 24 h; in short: as §3
Candida dubliniensis [21] = assay: Antifungal activity against Candida dubliniensis FMR 10034 infected in immunosuppressed OF1 mouse assessed as fungal count in spleen at 1 mg/kg/day, iv […]; in short: as §4
Candida dubliniensis [22] = assay: Antifungal activity against Candida dubliniensis 9456 by hemocytometry; in short: as §2
Candida dubliniensis [23] = assay: Antifungal activity against Candida dubliniensis 9456 after 24 hrs; conditions: Candida dubliniensis, 9456, 24 h; in short: as §3
Candida dubliniensis [24] = assay: Antifungal activity against Candida dubliniensis 9453 by hemocytometry; in short: as §2
Candida dubliniensis [25] = assay: Antifungal activity against Candida dubliniensis FMR 10032 infected in OF1 mouse assessed as fungal count in kidney at 1 mg/kg/day, iv […]; in short: as §1
Candida dubliniensis [26] = assay: Antifungal activity against Candida dubliniensis 10031 by hemocytometry; in short: as §2
Candida dubliniensis [27] = assay: Antifungal activity against Candida dubliniensis 10031 after 24 hrs; conditions: Candida dubliniensis, 10031, 24 h; in short: as §3
Candida dubliniensis [28] = assay: Antifungal activity against Candida dubliniensis 10035 after 24 hrs; conditions: Candida dubliniensis, 10035, 24 h; in short: as §3
Candida dubliniensis [29] = assay: Antifungal activity against Candida dubliniensis FMR 10032 infected in OF1 mouse assessed as fungal count in spleen at 1 mg/kg/day, iv […]; in short: as §1
Candida dubliniensis [30] = assay: Antifungal activity against Candida dubliniensis 9453 after 24 hrs; conditions: Candida dubliniensis, 9453, 24 h; in short: as §3
Candida dubliniensis [31] = assay: Antifungal activity against Candida dubliniensis 10033 after 48 hrs; conditions: Candida dubliniensis, 10033, 48 h; in short: as §3
Candida dubliniensis [32] = assay: Antifungal activity against Candida dubliniensis FMR 10032 infected in immunosuppressed OF1 mouse assessed as fungal count in kidney at 1 mg/kg/day, iv […]; in short: as §4
Candida dubliniensis [33] = assay: Antifungal activity against Candida dubliniensis 10031 after 48 hrs; conditions: Candida dubliniensis, 10031, 48 h; in short: as §3
Candida dubliniensis [34] = assay: Antifungal activity against Candida dubliniensis 10033 assessed as compound concentration at which paradoxical growth of observed after 48 hrs
In short: (§5)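 Broth dilution susceptibility testing of yeasts per CLSI reference method M27-A3, with inocula adjusted by hemocytometer count. Wells were read at 24 and 48 h. The paradoxical growth range is the span of drug concentrations (μg/ml) over which growth reappeared above the inhibitory concentration. Where growth occurred across the entire concentration range (trailing), no range was determined.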

Candida dubliniensis [35] = assay: Antifungal activity against Candida dubliniensis 9456 assessed as compound concentration at which paradoxical growth of observed after 48 hrs; in short: as §5
Candida dubliniensis [36] = assay: Antifungal activity against Candida dubliniensis 9453 assessed as compound concentration at which paradoxical growth of observed after 48 hrs; in short: as §5

Row | SMILES | log10cfu (Candida dubliniensis [1]) | MFC (Candida dubliniensis [2]) [µg/mL] | MIC50 (Candida dubliniensis [3]) [µg/mL] | MIC50 (Candida dubliniensis [4]) [µg/mL] | MIC50 (Candida dubliniensis [5]) [µg/mL] | log10cfu (Candida dubliniensis [6]) | MIC50 (Candida dubliniensis [7]) [µg/mL] | MIC50 (Candida dubliniensis [8]) [µg/mL] | MIC50 (Candida dubliniensis [9]) [µg/mL] | MFC (Candida dubliniensis [10]) [µg/mL] | MFC (Candida dubliniensis [11]) [µg/mL] | MIC50 (Candida dubliniensis [12]) [µg/mL] | log10cfu (Candida dubliniensis [13]) | log10cfu (Candida dubliniensis [14]) | log10cfu (Candida dubliniensis [15]) | log10cfu (Candida dubliniensis [16]) | log10cfu (Candida dubliniensis [17]) | Activity (Candida dubliniensis [18]) [µg/mL] | log10cfu (Candida dubliniensis [19]) | MIC50 (Candida dubliniensis [20]) [µg/mL] | further results
1 | CCCCCOc1ccc(-c2cc(-c3ccc(C(=O)N[C@H]4C[C@@H](O)[C@@H](O)NC(=O)[C@@H]5[C@@H](O)[C@@H](C)CN5C(=O)[C@H]([C@H](O)CC(N)=O)NC(=O)[C@H]([C@H](O)[C@@H](O)c5ccc(O)c(OS(=O)(=O)O)c5)NC(=O)[C@@H]5C[C@@H](O)CN5C(=O)[C@H]([C@@H](C)O)NC4=O)cc3)no2)cc1 [MICAFUNGIN] (X1-[Orn(4R-OH,5R-OH)]T[Hyp][hTyr(3S-OH,4S-OH,3'-OSO3H)][Gln(3R-OH)][Pro(3S-OH,4S-Me)]; lactam 1-C) | 6.33 | 4 (≈ 3.15 µM) | < 0.03 | 0.125 (≈ 0.0984 µM) | 0.125 (≈ 0.0984 µM) | 4.18 | 0.06 (≈ 0.0472 µM) | 0.125 (≈ 0.0984 µM) | 0.125 (≈ 0.0984 µM) | 2 (≈ 1.57 µM) | > 16 | 0.03 (≈ 0.0236 µM) | 3.58 | 4.79 | 2.62 | 3.23 | 4.69 | 2 | 6.47 | 0.125 (≈ 0.0984 µM) | log10cfu (Candida dubliniensis [21]): 3.26; MFC (Candida dubliniensis [22]): > 16 µg/mL; MIC50 (Candida dubliniensis [23]): 0.06 µg/mL (≈ 0.0472 µM); MFC (Candida dubliniensis [24]): > 16 µg/mL; log10cfu (Candida dubliniensis [25]): 4.25; MFC (Candida dubliniensis [26]): > 16 µg/mL; MIC50 (Candida dubliniensis [27]): 0.125 µg/mL (≈ 0.0984 µM); MIC50 (Candida dubliniensis [28]): 0.03 µg/mL (≈ 0.0236 µM); log10cfu (Candida dubliniensis [29]): 3.97; MIC50 (Candida dubliniensis [30]): 0.125 µg/mL (≈ 0.0984 µM); MIC50 (Candida dubliniensis [31]): 0.25 µg/mL (≈ 0.197 µM); log10cfu (Candida dubliniensis [32]): 5.47; MIC50 (Candida dubliniensis [33]): 0.125 µg/mL (≈ 0.0984 µM)
2 | CCCCCOc1ccc(-c2ccc(-c3ccc(C(=O)N[C@H]4C[C@@H](O)[C@@H](O)NC(=O)[C@@H]5[C@@H](O)[C@@H](C)CN5C(=O)[C@H]([C@@H](C)O)NC(=O)[C@H]([C@H](O)[C@@H](O)c5ccc(O)cc5)NC(=O)[C@@H]5C[C@@H](O)CN5C(=O)[C@H]([C@@H](C)O)NC4=O)cc3)cc2)cc1 [ANIDULAFUNGIN] ({pTerphenylCO(4''-OnC5H11)}-[Orn(4R-OH,5R-OH)]T[Hyp][hTyr(3S-OH,4S-OH)]T[Pro(3S-OH,4S-Me)]; lactam 1-C) | 6.33 | 2 (≈ 1.75 µM) | < 0.03 | < 0.03 | < 0.03 | 4.25 | < 0.03 | < 0.03 | < 0.03 | 2 (≈ 1.75 µM) | > 16 | < 0.03 | 2.64 | 4.54 | 2.62 | 2.95 | 4.63 | 4 | 5.94 | < 0.03 | Activity (Candida dubliniensis [34]): 4 µg/mL; log10cfu (Candida dubliniensis [21]): 2.96; Activity (Candida dubliniensis [35]): 8 µg/mL; MFC (Candida dubliniensis [22]): > 16 µg/mL; MIC50 (Candida dubliniensis [23]): < 0.03 µg/mL; MFC (Candida dubliniensis [24]): > 16 µg/mL; log10cfu (Candida dubliniensis [25]): 5.65; MFC (Candida dubliniensis [26]): > 16 µg/mL; MIC50 (Candida dubliniensis [27]): < 0.03 µg/mL; MIC50 (Candida dubliniensis [28]): < 0.03 µg/mL; log10cfu (Candida dubliniensis [29]): 4.21; MIC50 (Candida dubliniensis [30]): < 0.03 µg/mL; MIC50 (Candida dubliniensis [31]): 0.06 µg/mL (≈ 0.0526 µM); log10cfu (Candida dubliniensis [32]): 5.75; MIC50 (Candida dubliniensis [33]): < 0.03 µg/mL; Activity (Candida dubliniensis [36]): 4 µg/mL
